Screens: PubChem BioAssay, Sanford-Burnham Center for Chemical Genomics
Scp-1 inhibitor – Scp-1 phosphatase inhibitors, primary screen, biochemical, colorimetric, uHTS. 340,000 compounds, 0.88% hits. Recombinant Scp1, phosphopeptide, malachite green phosphate absorbance. Carboxy-terminal domain RNA polymerase II polypeptide A small phosphatase 1 (Homo …. inhibition, % at 20 µM;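 active = inhibition above about 50% at 20 µM, limit read from the data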
Target sequence (Q9GZU7 76-261 limits assumed): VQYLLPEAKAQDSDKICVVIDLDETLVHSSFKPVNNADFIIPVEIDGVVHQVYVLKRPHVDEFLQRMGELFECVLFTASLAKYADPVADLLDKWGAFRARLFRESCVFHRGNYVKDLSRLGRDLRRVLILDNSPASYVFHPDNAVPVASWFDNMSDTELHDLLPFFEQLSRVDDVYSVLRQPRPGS
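System: SCP-1 catalytic domain; Reagent: Phospho 17-mer peptide substrate; Doses: one concentration, 20 µM, with 1.0% DMSO; Incubation: 45 min room-temperature reaction, 5 min colour, 30 min stabiliser; Signal: Phosphate-binding colour reagent, absorbance read at 630 nm.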
DNMT1 inh – human DNMT1 methyltransferase inhibitors, primary screen, biochemical, molecular beacon, fluorescence, HinP1I cleavage, uHTS; DNA (cytosine-5)-methyltransferase 1 (Homo sapiens), P26358; inhibition (reported as % activation of signal), % at 10 µM; 360,000 compounds, 0.83% hits; AID 588458, 2011; in the data active = inhibition above about 50%
SUMO1-SIM PPI – modulators of SUMO1 protein-protein interactions, primary screen, biochemical, uHTS; AID 602429, 2012; 360,000 compounds, 0.33% hits; SUMO1 binding to a labelled peptide, TR-FRET, 1 h; Small ubiquitin-related modifier 1 (Homo sapiens), P63165; inhibition, % at 20 µM; in the data active = inhibition above about 37%
Target sequence (P63165 whole entry, looked up): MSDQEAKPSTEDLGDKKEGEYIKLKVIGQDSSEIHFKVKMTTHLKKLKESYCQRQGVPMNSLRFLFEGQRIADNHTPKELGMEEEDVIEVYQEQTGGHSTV
LMPTP block – LMPTP phosphatase inhibitors, primary screen, biochemical, fluorescence intensity, uHTS | Low molecular weight phosphotyrosine protein phosphatase (Homo sapiens), P24666 | recombinant LMPTP-A, OMFP fluorogenic substrate | inhibition, % at 20 µM | 360,000 compounds, 0.22% hits | AID 651560, 2012;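 active = compounds that cut the enzyme signal by at least half of the control window in the single-dose screen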
Target sequence (P24666 whole entry, looked up): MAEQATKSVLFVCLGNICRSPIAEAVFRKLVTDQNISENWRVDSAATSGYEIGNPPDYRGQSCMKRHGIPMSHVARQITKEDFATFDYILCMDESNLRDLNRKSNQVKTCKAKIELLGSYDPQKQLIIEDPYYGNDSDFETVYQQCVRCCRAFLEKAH
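Test system: LMPTP-A phosphatase enzyme; input: 0.625 nM LMPTP-A final; reagent: OMFP substrate, 400 µM final; compound dosing: 20 µM single dose, 3% DMSO; incubation: 50 min dark incubation at room temperature; measured by: endpoint fluorescence intensity from OMFP dephosphorylation; measure: % inhibition relative to no-enzyme and uninhibited control wells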
STEP inh – STEP phosphatase inhibitors, primary screen, biochemical, fluorescence intensity, uHTS | Tyrosine-protein phosphatase non-receptor type 5 (Homo sapiens), P54829 | recombinant STEP, OMFP fluorogenic substrate | inhibition, % at 20 µM | 360,000 compounds, 0.25% hits | AID 588621, 2011;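 active = inhibition at 20 µM, scaled per plate between control wells, above about 37%, limit read from the data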
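Assay system: isolated STEP enzyme / Timing: 20 min at room temperature, dark / Doses: 20 µM, 1% DMSO / Technique: fluorescence intensity, excitation 480 nm, emission 540 nm / Reagent: fluorogenic phosphatase substrate OMFP at 25 µM final / Measure: percent inhibition scaled to no-enzyme and uninhibited-enzyme controls, plate-pattern corrected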
UBC9 SUMO inh – inhibitors of in vitro SUMOylation cascade, primary screen, biochemical, HTRF, uHTS; 290,000 compounds, 0.36% hits; AID 2006, 2009; HTRF SUMOylation assay, SAE1/SAE2 + UBC9; inhibition, % at 35 µM; SUMO-conjugating enzyme UBC9 (Homo sapiens), P63279; in the data active = inhibition above about 50%, passing the limit was not always enough
Large screens that a line does not name were inactive. A selection: hits, their analogues and other compounds. The true share with any hit is near 1.9%.

O=C(N/C=C/c1ccco1)NCc1ccccc1	DNMT1 inh 61
COc1ccc(/C=C/C(=O)OCC(=O)Nc2cc(S(=O)(=O)N(C)C)ccc2Cl)cc1	none
Cc1ccc2nc(C(=O)N3CCCC(Nc4ccc(F)cc4)C3)cn2c1 (stereo not drawn)	none
CN(C)c1ccc(C=c2c3ccccc3n3c2c2ccccc2[n+]3C)cc1	SUMO1-SIM PPI 119, LMPTP block 78 (no result: UBC9 SUMO inh)
COCCCn1c(-c2ccco2)nc2ccccc2c1=O	none
CCOC(=O)c1c2c(n(C)c1C)C(=O)C(=O)c1ccc(Br)cc1-2	DNMT1 inh 88 (no result: UBC9 SUMO inh)
O=C(NCc1cccnc1)C1C2C=CC(C2)C1C(=O)Nc1cccc(C(F)(F)F)c1 (stereo not drawn)	SUMO1-SIM PPI 40 (no result: Scp-1 inhibitor, UBC9 SUMO inh)
S=C(NCc1ccco1)Nc1ccc(Cl)cn1	none
CC1CCN(C(=O)CN2C(=O)C(=O)N(C)C2=O)c2ccccc2S1 (stereo not drawn)	none (no result: UBC9 SUMO inh)
CN(Cc1ccccc1)C1=CC(=[N+]2CCCCC2)CC(C)(C)C1	Scp-1 inhibitor 104
CCN(CC)CCN1C(=O)c2oc3ccccc3c(=O)c2C1c1cccc(Br)c1 (stereo not drawn)	none
N#C/C(=C\c1ccc(OCc2ccc(Cl)cc2)cc1)C(=O)Nc1cccc(C(=O)O)c1	DNMT1 inh 61.6, SUMO1-SIM PPI 66.0, STEP inh 57.7, UBC9 SUMO inh 54.2
Nc1cc2[nH]c(=O)c3ccccc3c2cc1[N+](=O)[O-]	SUMO1-SIM PPI 50.2 (no result: UBC9 SUMO inh)
CC(=O)NC(NC(C)=O)c1ccc(N(C)C)cc1	Scp-1 inhibitor 52.3
N#C/C(=C\c1ccc(O)c(O)c1)C(=O)Nc1cccc2ncccc12	LMPTP block 66 (no result: UBC9 SUMO inh)
C=CCNC(=S)Nc1ccc2cn[nH]c2c1	none
Cc1cc(Nc2ccccc2C(=O)O)n(-c2cccc(Cl)c2)n1	SUMO1-SIM PPI 42
O=C1C(=Cc2ccco2)CCC1=Cc1ccco1	Scp-1 inhibitor 80, SUMO1-SIM PPI 121, LMPTP block 64, STEP inh 97 (no result: UBC9 SUMO inh)
CCOc1ccc2nc3cc(N=Nc4ccc(N)nc4N)ccc3c(N)c2c1	SUMO1-SIM PPI 116, LMPTP block 72, STEP inh 66 (no result: UBC9 SUMO inh)
Oc1c(C(Nc2nc3ccccc3s2)c2ccco2)ccc2cccnc12 (stereo not drawn)	SUMO1-SIM PPI 49
COc1ccc(C(=O)NC2=NCCS2)cc1S(=O)(=O)N1CCOCC1	none (no result: Scp-1 inhibitor, UBC9 SUMO inh)
CCOc1cc(/C=C2\C(=N)N3N=C(S(=O)(=O)CC)SC3=NC2=O)ccc1OC(=O)c1ccco1	none
O=[N+]([O-])c1cc(-c2ccccc2)cc([N+](=O)[O-])c1O	none (no result: UBC9 SUMO inh)
CC(=O)O[C@H]1[C@H](O)[C@H](Oc2c(O)c(C)c3c4c2[C@@H](C)CC[C@@H]4[C@@H](C)C[C@H]3C=C(C)C)O[C@@H](C)[C@H]1O	none (no result: UBC9 SUMO inh)
CC[n+]1ccccc1/C=C1\Sc2ccc(C)cc2N1C	Scp-1 inhibitor 79
CC(=O)Oc1ccc(C23c4ccccc4C2(OC(C)=O)c2cc(OC(C)=O)ccc23)cc1 (stereo not drawn)	none (no result: UBC9 SUMO inh)
CN(C(=O)CSc1nc2scc(-c3ccccc3)c2c(=O)[nH]1)c1ccccc1	none (no result: UBC9 SUMO inh)
Cc1ccc(C)c(OCC(=O)Nc2nonc2NC(=O)COc2cc(C)ccc2C)c1	UBC9 SUMO inh 57
COc1ccc(N=c2oc3c(OC)cccc3cc2C(=O)NCc2ccco2)cc1OC	none
CCCn1c(C2CCCN2c2nc(-c3cccc(Br)c3)cs2)nc2ccccc21 (stereo not drawn)	none
Cc1cc(NS(=O)(=O)c2ccc(Nc3nc(-c4sc(N)nc4C)cs3)cc2)no1	DNMT1 inh 86, SUMO1-SIM PPI 51
CCCCCCC(=O)Nc1cc2c(C)cc(=O)oc2cc1C	none
O=C1NC(c2ccccc2)=C(c2ccc3ccccc3n2)C(c2ccc(F)cc2)N1 (stereo not drawn)	none
CCN(CC(=O)Nc1ccc(OC)cc1)C(=O)c1ccc2[nH]c3c(c2c1)CC(C)CC3 (stereo not drawn)	none (no result: UBC9 SUMO inh)
